# Screening data deposited in PubChem by several laboratories.
# Compounds with a hit are over-represented: about 1.6% of the library has one in this group of screens.
# RAD54 inh: inhibitors of human RAD54 branch migration; Q92698; RAD54 Holliday junction branch migration, FAM/BHQ fluorescence; inhibition, % at 10.4 µM; actives 0.14% (n = 360,000);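 active = mean normalized replicate activity at least 40 and at least half of replicates scoring 40 or more; inconclusive = only one of the two criteria met; inactive = mean below 40 and under half of replicates reaching 40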;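 note: inhibitors cause a drop in the FAM fluorescence signal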
# FID counter: counter-screen for HCV NS3 helicase inhibitors: DNA intercalator displacement. DNA fluorescent intercalator displacement, fluorescence. actives 0.17% (n = 290,000). inhibition, % at 7.9 µM; in the data active = inhibition above about 37%;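 note: higher means more ethidium bromide displaced from hairpin DNA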
# Neddyl block: blocks human cullin neddylation; P61081+Q13564; TR-FRET cullin neddylation, biochemical; calls only at 25 µM; actives 0.58% (n = 360,000); AID 651699; in the data active = inhibition above about 36%
# RAD52 inh: inhibitors of human RAD52 DNA annealing. recombinant RAD52 DNA annealing, FRET fluorescence. actives 0.46% (n = 360,000). P43351. AID 651710. inhibition, % at 18.7 µM;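 active = every replicate showing at least 50% inhibition; inconclusive = mean inhibition at least 50% but not in every replicate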
# Apaf-1 inh: blocks human Apaf-1 apoptosome activity; O14727; reconstituted apoptosome caspase-3 activity, DEVD-Rh110 fluorescence; inhibition, % at 20 µM; actives 0.71% (n = 330,000); active = inhibition of at least 40% at 20 µM
# Target sequence (O14727 whole entry, looked up): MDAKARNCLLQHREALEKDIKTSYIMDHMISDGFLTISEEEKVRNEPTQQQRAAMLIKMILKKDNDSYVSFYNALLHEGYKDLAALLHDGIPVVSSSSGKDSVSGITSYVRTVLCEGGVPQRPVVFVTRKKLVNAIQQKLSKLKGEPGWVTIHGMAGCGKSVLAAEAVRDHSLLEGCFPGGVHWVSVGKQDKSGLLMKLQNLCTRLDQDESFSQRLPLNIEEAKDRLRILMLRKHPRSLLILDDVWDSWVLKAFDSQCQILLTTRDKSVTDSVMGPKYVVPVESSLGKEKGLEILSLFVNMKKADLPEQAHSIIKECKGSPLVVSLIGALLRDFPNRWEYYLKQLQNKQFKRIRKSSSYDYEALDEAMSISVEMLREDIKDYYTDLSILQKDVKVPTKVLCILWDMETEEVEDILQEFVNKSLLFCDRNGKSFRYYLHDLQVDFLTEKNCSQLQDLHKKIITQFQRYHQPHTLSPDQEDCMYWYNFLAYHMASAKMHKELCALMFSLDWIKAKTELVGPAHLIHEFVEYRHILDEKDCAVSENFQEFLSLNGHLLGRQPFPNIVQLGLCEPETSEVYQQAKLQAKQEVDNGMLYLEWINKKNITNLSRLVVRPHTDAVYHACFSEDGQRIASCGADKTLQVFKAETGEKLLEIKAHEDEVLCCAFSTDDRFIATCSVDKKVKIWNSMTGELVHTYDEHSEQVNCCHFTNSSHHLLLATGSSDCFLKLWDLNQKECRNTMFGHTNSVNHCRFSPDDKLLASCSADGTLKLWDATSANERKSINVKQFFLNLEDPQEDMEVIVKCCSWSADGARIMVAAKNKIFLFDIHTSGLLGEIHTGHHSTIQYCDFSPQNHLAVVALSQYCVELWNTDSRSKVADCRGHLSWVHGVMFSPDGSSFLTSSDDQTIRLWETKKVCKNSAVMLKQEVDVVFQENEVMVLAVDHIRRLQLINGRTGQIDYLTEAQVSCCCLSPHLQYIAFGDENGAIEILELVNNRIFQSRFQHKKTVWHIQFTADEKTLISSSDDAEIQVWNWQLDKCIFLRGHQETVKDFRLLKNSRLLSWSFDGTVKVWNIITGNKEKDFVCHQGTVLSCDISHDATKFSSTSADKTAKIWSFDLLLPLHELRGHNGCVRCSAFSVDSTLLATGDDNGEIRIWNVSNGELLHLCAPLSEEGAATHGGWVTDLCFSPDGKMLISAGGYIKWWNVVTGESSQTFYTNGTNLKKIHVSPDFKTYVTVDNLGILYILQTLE
#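 detection = Rh110 fluorescence intensity | test system = biochemical Apaf-1 apoptosome reconstitution | also added = cytochrome c and DEVD-Rh110 substrate | schedule = 30 min plus 50 min, RT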
# UBC13 inh: inhibitors of human UBC13 polyubiquitin chain formation; inhibition, % at 20 µM; actives 0.47% (n = 330,000); TR-FRET; P61088; in the data active = inhibition above about 45%, passing the limit was not always enough; inconclusive = no clear call, values can overlap the other calls
# Apaf-1 inh conf2: Apaf-1 inhibition, single-dose confirmed; shares compounds with Apaf-1 inh; reconstituted apoptosome, caspase-3 DEVD-Rh110 fluorescence; inhibition, % at 20 µM; actives 25% (n = 1,800);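 active = mean inhibition of at least 40% at 20 µM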
# Rh110 quench: interferes with Rh110 fluorescence, flagging false Apaf-1 inhibitors; shares compounds with Apaf-1 inh; Rh110 fluorescence interference, quenched caspase reaction; activation (fluorescence interference), % at 20 µM; 1,800 tested, under 10 active; AID 504615;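 active = signal rise of 40% or more at 20 µM, treated as a fluorescence artifact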
# Apaf1 inh interf: counter-screen for Apaf-1 inhibitors: fluorescence interference, dose response. 460 tested, under 10 active. shares compounds with Apaf-1 inh. fluorescence interference counterscreen, Apaf-1 assay format. IC50, µM. AID 588538; call rule not given here
# Hits are given with their value; . = inactive; ? = inconclusive; / = not tested or not shown; + = active, no number.
SMILES,RAD54 inh,FID counter,Neddyl block,RAD52 inh,Apaf-1 inh,UBC13 inh,Apaf-1 inh conf2,Rh110 quench,Apaf1 inh interf
CN1CCN(CCc2nc3cc(NC(=O)COc4ccccc4)ccc3n2C)CC1,.,.,.,/,57,.,.,.,/
CC=Cc1ccc2n(c1=O)C[C@@H]1[C@@H](CO)[C@H](C(=O)NC3CCC3)N(CC)[C@H]21 (mixture of isomers),.,/,/,.,/,/,/,/,/
O=C(C[C@H]1C[C@H](C(=O)N2CCOCC2)[C@@]2(CCC3CCCC3)c3[nH]c4cc(-c5ccco5)ccc4c3CCN2C1=O)NCCCn1ccnc1,.,/,/,.,62.3,/,.,.,/
C[C@@H]1CN([C@H](C)CO)S(=O)(=O)c2ccc(-c3ccncc3)cc2O[C@H]1CN(C)C(=O)c1cccc(F)c1,.,/,/,.,/,/,/,/,/
CCCC(=O)Nc1ccc2c(c1)OC[C@H](C)N(Cc1ccccc1)C[C@H](C)[C@@H](OC)CN(C)C2=O,/,/,/,.,/,/,/,/,/
Cc1cc2ccccc2n1CCNC(=O)C1CCCCC1,.,.,.,.,44,.,.,.,/
C=CCn1c(N)c(C(=O)Nc2ccccc2)c2nc3ccccc3nc21,.,.,.,/,67.4,.,.,.,/
O=C(c1cnccn1)N1CC[C@@H]2[C@H]1c1cc(-c3cccc(F)c3)ccc1N[C@@H]2CO,.,/,/,.,/,/,/,/,/
CC(C)CN(C(=O)COC(=O)c1cccc2ccccc12)c1c(N)n(Cc2ccccc2)c(=O)[nH]c1=O,/,/,.,.,.,.,/,/,/
O=C(C[C@H]1C[C@H](C(=O)N2CCCCC2)[C@@]2(CCc3ccccc3)c3[nH]c4ccc(Cl)cc4c3CCN2C1=O)NCCCn1ccnc1,.,/,.,.,60.6,/,.,.,/
O=C(NNc1cc(N2CCOCC2)nc(N2CCOCC2)n1)c1ccc(Cl)cc1Cl,.,.,.,/,47,.,.,.,/
Cc1cc(Nc2cccc(Cl)c2)nc(NCc2ccccc2)n1,/,.,+,.,43,49,.,.,/
COc1ccc([N+](=O)[O-])cc1NCc1ccccc1,.,.,.,.,.,.,/,/,/
COCC(=O)Nc1ccc2c(c1)[C@H]1C[C@@H](CC(=O)NCc3ccc(OC)cc3)O[C@H](CO)[C@H]1O2,.,/,/,.,/,/,/,/,/
Cc1ccc(S(=O)(=O)Nc2ccc3c(c2)C(=O)N([C@H](C)CO)C[C@@H](C)[C@H](CN(C)C(=O)NC2CCCCC2)OCCCC[C@H](C)O3)cc1,.,/,/,.,/,/,/,/,/
CN(CCCNC(=O)CCCOc1cc(=O)n(C)c2ccccc12)Cc1ccccc1,.,.,.,.,.,.,/,/,/
COC(=O)CCC(=O)OC1(C)C(=O)C=C2C=C(C3CC3)N(C3CC3)C=C2C1=O (stereo not drawn),.,/,.,.,54,.,.,.,/
Cc1ccc(C(C[N+](=O)[O-])c2c(C)[nH]n(-c3ccccc3)c2=O)cc1 (stereo not drawn),.,.,.,.,93,.,44,.,.
CCc1cc2c(=O)[nH]c(Cc3ccccc3)nc2s1,.,.,.,/,.,.,/,/,/
NC(=O)CC1Nc2cccc3cccc(c23)NC1=O (stereo not drawn),.,.,.,/,98,.,.,.,/
CO[C@@H]1CN(C)C(=O)c2ccc(NC(=O)Cc3ccccc3)cc2OC[C@@H](C)N(C)C[C@@H]1C,.,/,/,.,/,/,/,/,/
CC(C)N(C(=O)[C@H]1C[C@H](CC(=O)NCCC2=CCCCC2)C(=O)N2CCc3c([nH]c4ccc(Cl)cc34)[C@]12C)C(C)C,.,/,.,.,43.9,/,.,.,/
COc1ccc(Cl)cc1NC(=O)C(C)N1CCN(C/C=C/c2ccccc2)CC1 (stereo not drawn),/,.,.,/,43,.,.,.,/
O=S(=O)(c1ccc(Br)cc1)N1CCN(c2ccc3nnc(-c4ccccc4)n3n2)CC1,.,.,.,.,41,.,55,.,.
CC(=O)c1ccc(NC(=O)C(C)N2CCN(C/C=C/c3ccccc3)CC2)cc1 (stereo not drawn),/,.,.,.,.,.,/,/,/
O=C(N=Nc1c(O)n(Cc2ccccc2)c2ccccc12)c1ccc(O)cc1,.,.,.,/,.,.,/,/,/
CN1CCc2cc3c(c4c2[C@H]1[C@H](O)c1ccccc1-4)OCO3,99,97,.,.,48,.,.,.,/
Cc1ccc2oc(-c3ccc(NC(=O)c4ccncc4)cc3O)nc2c1,/,.,/,.,.,.,/,/,/
